Peptide text beside a SMILES is read from it. * marks the point of attachment. Pyrrolidide = C1CCN(*)C1
Legend:
[1] = target: T1, Angiotensin-converting enzyme (Oryctolagus cuniculus) (UniProt P12822); assay: In vitro stability of compound (0.5 uM) to inhibit NAcSDKP hydrolysis by rabbit lung Angiotensin I converting enzyme after 30 minutes incubation
T1 sequence (whole entry): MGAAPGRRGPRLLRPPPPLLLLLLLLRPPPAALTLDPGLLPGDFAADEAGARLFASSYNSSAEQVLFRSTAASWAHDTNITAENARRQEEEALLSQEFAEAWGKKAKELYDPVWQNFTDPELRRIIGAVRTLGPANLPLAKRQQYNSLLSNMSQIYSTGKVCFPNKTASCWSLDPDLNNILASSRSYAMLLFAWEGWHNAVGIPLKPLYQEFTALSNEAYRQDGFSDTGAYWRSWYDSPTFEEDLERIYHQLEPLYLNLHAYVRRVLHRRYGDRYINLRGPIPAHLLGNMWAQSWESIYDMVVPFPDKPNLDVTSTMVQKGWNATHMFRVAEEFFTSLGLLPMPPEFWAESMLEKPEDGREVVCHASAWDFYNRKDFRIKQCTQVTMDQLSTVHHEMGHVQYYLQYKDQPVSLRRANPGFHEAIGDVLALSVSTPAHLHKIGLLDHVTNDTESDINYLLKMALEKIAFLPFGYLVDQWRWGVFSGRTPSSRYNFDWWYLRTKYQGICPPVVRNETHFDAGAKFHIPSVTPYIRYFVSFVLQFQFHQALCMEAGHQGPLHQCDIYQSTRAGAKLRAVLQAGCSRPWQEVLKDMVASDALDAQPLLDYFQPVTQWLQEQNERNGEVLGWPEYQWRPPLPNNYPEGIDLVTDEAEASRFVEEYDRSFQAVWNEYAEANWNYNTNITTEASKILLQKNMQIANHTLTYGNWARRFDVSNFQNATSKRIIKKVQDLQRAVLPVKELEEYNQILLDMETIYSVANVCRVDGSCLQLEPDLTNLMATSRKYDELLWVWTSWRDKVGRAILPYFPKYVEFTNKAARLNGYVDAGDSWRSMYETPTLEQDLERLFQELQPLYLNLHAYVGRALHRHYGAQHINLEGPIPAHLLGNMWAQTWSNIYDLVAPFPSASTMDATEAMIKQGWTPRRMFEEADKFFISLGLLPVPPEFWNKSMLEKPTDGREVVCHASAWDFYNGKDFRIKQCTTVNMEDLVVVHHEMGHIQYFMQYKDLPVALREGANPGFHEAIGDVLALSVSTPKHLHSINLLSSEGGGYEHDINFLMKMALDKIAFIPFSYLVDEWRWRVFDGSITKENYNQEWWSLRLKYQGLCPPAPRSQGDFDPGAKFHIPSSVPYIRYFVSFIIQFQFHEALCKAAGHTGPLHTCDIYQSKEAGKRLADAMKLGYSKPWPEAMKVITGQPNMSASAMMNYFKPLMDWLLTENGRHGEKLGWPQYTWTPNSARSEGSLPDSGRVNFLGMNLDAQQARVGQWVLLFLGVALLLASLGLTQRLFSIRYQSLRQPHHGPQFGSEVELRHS
Outline: (§1)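 Rabbit lung ACE (0.1 unit/mL final) in Tris-maleate buffer pH 7 (100 mM Tris, 50 mM NaCl, 10^-5 M ZnSO4). Analogue (final 0.5, 5 or 50 µM) preincubated with enzyme 30 min at 37 °C. NAcSD[3H]KP (tritium on lysine side chain) plus cold peptide, 5 µM final, then added for 30 min at 37 °C. Frozen at -80 °C and run on high-voltage paper electrophoresis. Residual labelled substrate radioactivity compared with t=0. Duplicates, mean of two experiments.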

[2] = target: T1, Angiotensin-converting enzyme (Oryctolagus cuniculus); assay: In vitro stability of compound toward enzymatic degradation by rabbit lung Angiotensin I converting enzyme after 24 hr incubation
Outline: (§2)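 Degradation assay: rabbit lung ACE preincubated 30 min at 37 °C in Tris-maleate pH 7 (100 mM Tris, 50 mM NaCl, 10^-5 M ZnSO4). Peptide then added at 50 µM final with enzyme at 0.1 unit/mL, 37 °C for 30 min or 24 h. Stopped with 1% TFA, then RP-HPLC at 215 nm. Residual intact peptide read from peak area against t=0 and a 5-50 calibration curve. Mean of two experiments in triplicate.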

[3] = target: T1, Angiotensin-converting enzyme (Oryctolagus cuniculus); assay: In vitro stability of compound (5 uM) to inhibit NAcSDKP hydrolysis by rabbit lung Angiotensin I converting enzyme after 30 minutes incubation; outline: as §1
[4] = target: T1, Angiotensin-converting enzyme (Oryctolagus cuniculus); assay: In vitro stability of compound toward enzymatic degradation by rabbit lung Angiotensin I converting enzyme after 30 minutes incubation; outline: as §2
[5] = target: T1, Angiotensin-converting enzyme (Oryctolagus cuniculus); assay: In vitro stability of compound (50 uM) to inhibit NAcSDKP hydrolysis by rabbit lung Angiotensin I converting enzyme after 30 minutes incubation; outline: as §1
[6] = target: T1, Angiotensin-converting enzyme (Oryctolagus cuniculus); assay: In vitro stability of compound (51 uM) to inhibit NAcSDKP hydrolysis by rabbit lung Angiotensin I converting enzyme after 30 minutes incubation; outline: as §1

SMILES	Residual peptide [1] [%]	Residual peptide [2] [%]	Residual peptide [3] [%]	Residual peptide [4] [%]	Residual peptide [5] [%]	Residual peptide [6] [%]
CC(=O)N[C@@H](CO)C(=O)N[C@@H](CC(=O)O)C(=O)N[C@@H](CCCCN)C(=O)N1CCC[C@H]1C(N)=O (Ac-SDKP-NH2)	46	96.7	50.1	99.9	49.7	
CC(=O)N[C@@H](CO)C(=O)N[C@@H](CC(=O)O)C(=O)N[C@@H](CCCCN)CN1CCC[C@H]1C(=O)O	47.3	99.4	48.8	99.7	50.3	
CC(=O)N[C@@H](CO)CN[C@@H](CC(=O)O)C(=O)N[C@@H](CCCCN)C(=O)N1CCC[C@H]1C(=O)O	46.9	97.6		99.7	46.7	54
CC(=O)N[C@@H](CO)C(=O)N[C@@H](CC(=O)O)C(=O)N[C@@H](CCCCN)C(=O)N1CCC[C@H]1C(=O)O (Ac-SDKP-OH)				43.6		
CC(=O)N[C@@H](CO)C(=O)N[C@H](CN[C@@H](CCCCN)C(=O)N1CCC[C@H]1C(=O)O)CC(=O)O	46	100	49.3	100	41.7	
CC(=O)N[C@@H](CO)C(=O)N[C@@H](CC(=O)O)C(=O)N[C@@H](CCCCN)C(=O)N1CCCC1 (Ac-Ser-Asp-Lys-Pyrrolidide)		0		36.2		

Reference: ChEMBL document CHEMBL1130250, “NAcSDKP analogues resistant to angiotensin-converting enzyme” (J Med Chem, 1997)
